Shown are actives, neighbours in structure and some others; about 9.6% of the full set was active somewhere.
TNAP inh noacc – human TNAP enzyme inhibitors, primary screen, biochemical, luminescent, no phosphate acceptor, uHTS; actives 0.26% (n = 200,000); inhibition, % at 20 µM; purified TNAP, CDP-star luminescence, 30 min; AID 1012, 2008;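 active means tissue-nonspecific alkaline phosphatase inhibition above about 50% at 20 µM in the single-dose screen, limit read from the data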;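 further: 0% = DMSO negative control and 100% = EDTA positive control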
Target sequence (P05186 whole entry, looked up): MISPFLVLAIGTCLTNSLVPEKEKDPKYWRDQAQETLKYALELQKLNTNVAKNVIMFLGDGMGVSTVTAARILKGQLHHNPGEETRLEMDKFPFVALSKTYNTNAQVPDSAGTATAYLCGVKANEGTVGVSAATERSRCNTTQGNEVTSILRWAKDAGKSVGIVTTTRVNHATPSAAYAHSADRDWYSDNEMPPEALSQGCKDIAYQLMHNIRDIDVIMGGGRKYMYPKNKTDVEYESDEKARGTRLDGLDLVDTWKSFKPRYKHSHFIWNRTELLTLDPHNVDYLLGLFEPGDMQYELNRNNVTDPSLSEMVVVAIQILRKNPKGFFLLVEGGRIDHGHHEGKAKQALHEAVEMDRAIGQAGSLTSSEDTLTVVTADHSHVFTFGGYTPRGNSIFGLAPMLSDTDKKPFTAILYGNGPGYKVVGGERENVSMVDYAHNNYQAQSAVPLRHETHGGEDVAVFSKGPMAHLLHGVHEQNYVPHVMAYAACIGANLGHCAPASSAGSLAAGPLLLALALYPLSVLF
TNAP inh hi DEA – human TNAP enzyme inhibitors, primary screen, biochemical, luminescent, high phosphate acceptor level, uHTS; inhibition, % at 20 µM; purified TNAP, CDP-star luminescence, 1 M DEA; AID 1135, 2008; actives 0.03% (n = 200,000);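 active means over 50% inhibition of tissue-nonspecific alkaline phosphatase at 20 µM in the single-dose screen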;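 further: plate controls were DMSO wells for no effect and EDTA-quenched wells as full inhibition for full effect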
HCT116 bCat-KO – primary screen for growth suppressors in beta-catenin knockout HCT116 cells (colon tumor, human); AID 818, 2007; actives 1.5% (n = 140,000); viability, % at 10 µM; HCT116 beta-catenin knockout viability, CellTiter-Glo, 60 h; hits give low values;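 active means viability at or under a set limit, the compound median less 4 SD, cut at about 6% in these data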;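 further: 0% = Hyamine 1622 control at 20 µM and 100% = untreated cell control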
PTEN del growth – growth suppression of PTEN-null HCT116, primary screen, cell-based, CellTiter-Glo; viability, % at 10 µM; AID 827, 2007; actives 1.2% (n = 140,000); HCT116 PTEN-null viability, 60 h; hits give low values;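 active means viability at or below a set limit, 4 SD under the median of all tested compounds, cut at about 3.7% in these data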;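 further: PTEN knockout HCT116 line with beta catenin targeted HCT116 as companion control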
Lmaj promast – Leishmania major promastigote growth inhibition, primary screen. Leishmania major promastigotes, resazurin fluorescence viability. inhibition, % at 10 µM. actives 9% (n = 200,000). AID 1063, 2008; in the data active means inhibition above about 50%;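 further: promastigotes grown with compound for 44 hours at 28 °C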
TNAP act hiacc – TNAP activators at high phosphate acceptor level, primary screen, biochemical, luminescence, uHTS. purified TNAP, CDP-star luminescence, 1 M DEA, 30 min; hits give high values; 0 = EDTA background, 1 = DMSO-only activity. AID 1136, 2008. 200,000 tested, under 10 active. Alkaline phosphatase, tissue-nonspecific isozyme (Homo sapiens), P05186. activation factor at 20 µM;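 active means activation factor at least 2 at 20 µM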
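system = human TNAP | amount = enzyme diluted 1/800 final | reagent = 100 µM CDP-star substrate | signal = luminescent substrate turnover signal | dosing = one dose, 20 µM | benchmarks = EDTA negative control, DMSO positive control | measure = activation factor | timing = 30 min reaction, room temperature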
Numbers without * were called inactive; . = not tested or not shown.

SMILES	TNAP inh noacc	TNAP inh hi DEA	HCT116 bCat-KO	PTEN del growth	Lmaj promast	TNAP act hiacc
CC(C)OCCCN1CN(S(=O)(=O)c2ccccc2)c2nc3ccccc3nc21	-12	-7	92	85	24	1.1
O=[N+]([O-])c1cccc(-c2ccc(/C=N/NC(=S)Nc3ccccc3)o2)c1	4	9	19	20	59*	0.9
COc1ccc(C(=O)CC(Nc2ccc([N+](=O)[O-])cc2)c2ccc(OC)cc2)cc1 (centres undefined)	-1	3	73	62	82*	1
O=C(NCCCN1CCOCC1)c1ccc(CSc2ccc(Cl)cc2)cc1	-6	-6	.	.	97*	1.1
COc1ccc(C(=O)CSc2nnc(-c3ccco3)c(-c3ccco3)n2)cc1	-4	4	.	.	99*	1
O=C(/C=C/c1ccco1)NCc1ccccn1	-10	-4	.	.	-2	1
c1ccc(CN2CCC(=NNc3nc4ccccc4[nH]3)CC2)cc1	-94	-4	.	.	10	1
CCN(CC)CCNC(=O)C12CC3CC(C)(CC(C)(C3)C1)C2	-20	0	90	96	94*	1
COc1cc(C2CC(=O)Nc3cc(C)c(C)cc32)cc(OC)c1OC (centres undefined)	-15	3	35	28	4	1
CCS(=O)(=O)n1nc(-c2ccc(Cl)cc2)nc1SC	61*	0	101	94	-4	1
Cc1cc2cc(CN(Cc3ccco3)C(=S)NCC3CCCO3)c(=O)[nH]c2cc1C (centres undefined)	-6	1	87	93	-1	1
OC1CCCN(Cc2cccc3ccccc23)C1 (centres undefined)	-6	2	82	98	-5	1
COc1cccc(NC(=O)c2cc(CN3C(=O)c4ccccc4C3=O)ccc2OC)c1	-8	-7	93	90	89*	1.1
O=C(CSc1nc2cc(Cl)ccc2s1)NCc1ccc2c(c1)OCO2	-12	-4	99	107	76*	1
CC(OC(=O)c1cc(S(=O)(=O)N(C)c2ccccc2)ccc1Cl)C(=O)Nc1ccc2c(c1)OCCO2 (centres undefined)	-3	-4	100	104	65*	1
Cc1c(Cl)c([N+](=O)[O-])nn1CC(=O)Nc1ccc2c(c1)OCO2	-4	5	89	97	81*	1
CCOC(=O)N1CCN(Cc2nc(-c3cccs3)no2)CC1	-6	-7	.	.	-5	1.1
COc1ccc(S(=O)(=O)Nc2ccccc2C(=O)Nc2nc(-c3ccc(F)cc3)cs2)cc1OC	3	1	48	42	53*	1
S=C(Nc1ccc(Cl)cc1)NC1CC2CCC(C1)N2Cc1ccccc1 (centres undefined)	-8	-2	.	.	100*	1
Cc1nn(CCCC(=O)Nc2c(F)cc(F)cc2Br)c(C)c1[N+](=O)[O-]	-13	-5	.	.	8	1
COc1cc2c(C#N)c(N3CCN(C)CC3)nc(N)c2c(N)n1	-12	-5	82	78	100*	1.1
COc1cccc(C(=O)C2CCCN(Cc3cn(C)nc3-c3ccccc3)C2)c1 (centres undefined)	-8	-12	.	.	7	1.1
Cc1cccc(C)c1Nc1c(-c2ccccn2)nc2ccccn12	-36	-5	.	.	100*	1
Cc1cc(C)c(NC(=O)CSc2ccc(-c3cccnc3)nn2)c(C)c1	-3	-3	.	.	-3	1
CC1=[N+]([O-])C(C)(C)C(c2ccc(Br)cc2)=[N+]1[O-]	-2	0	105	99	15	1
SMILES	TNAP inh noacc	TNAP inh hi DEA	HCT116 bCat-KO	PTEN del growth	Lmaj promast	TNAP act hiacc
COc1cccc(NC(=O)CN(C)C(C)C(=O)Nc2cc([N+](=O)[O-])ccc2Cl)c1 (centres undefined)	-10	1	.	.	32	1
S=C(Nc1ccccc1)c1nc2ccccc2s1	-9	-1	75	86	1	1
O=C(NCc1ccc2c(c1)OCO2)c1ccco1	-12	-6	.	.	-5	1.1
COc1ccccc1NS(=O)(=O)c1cc(NC(=O)c2ccc3c(c2)OCCO3)ccc1C	-7	-2	32	31	58*	1
Cc1ccc(C(=O)O/N=C/c2c(N3CCOCC3)n(C)c3ccccc23)cc1	-5	0	11	11	98*	1
O=C(c1ccccc1)N1CCN2C(=O)c3ccccc3C12c1ccc(Cl)cc1 (centres undefined)	-10	-9	22	17	76*	1.1
CCc1ccc(NC(=S)NC2CC3CCC(C2)N3Cc2ccco2)cc1 (centres undefined)	-5	-3	96	102	94*	1
O=[N+]([O-])c1ccc(N2CCCCCC2)c(S(=O)(=O)N2CCCCC2)c1	-7	-3	72	69	38	1
COc1ccc(C)cc1N(CC(=O)N/N=C/c1ccc2c(c1)OCO2)S(C)(=O)=O	-10	-5	.	.	9	1
CCCCNc1ncnc2c1cnn2-c1ccc(Cl)cc1	-6	-1	19	23	1	1
CCOC(=O)c1ccc(Nc2ncccc2[N+](=O)[O-])cc1	5	5	.	.	-2	0.9
COc1ccc(N2CCN(CCCNC(=O)C3(S(=O)(=O)c4ccc(Cl)cc4)CC3)CC2)cc1	-9	-1	69	95	-12	1
Cc1nc([N+](=O)[O-])c(Br)n1CC(=O)c1ccc(Br)cc1	-10	-6	3.0*	4	98*	1.1
CCn1ccnc1CN1CCCC(CO)(Cc2cccc(OC)c2)C1 (centres undefined)	4	-1	.	.	96*	1
CCN(CC)C(=O)CSC1=C(C#N)C(c2ccco2)C(C(=O)OCCOC)=C(C)N1 (centres undefined)	-10	-8	91	97	-1	1.1
CCCOc1ccc(C(=O)CCN2CCCCC2)cc1	2	2	79	76	90*	1
CCOC(=O)C1=C(C)NC(=O)NC1c1ccc(-c2ccc(Cl)cc2)o1 (centres undefined)	-11	-7	.	.	13	1.1
O=S(=O)(NCC(c1cccnc1)N1CCN(c2ccccc2)CC1)c1cccs1 (centres undefined)	-9	-3	89	91	89*	1
Cc1ccc(-c2cn3cccnc3n2)cc1NC(=O)c1ccc(Br)o1	-11	-3	99	94	39	1
COc1ccc(C(=O)/C=C/Nc2ccc([N+](=O)[O-])cc2)cc1	-7	1	93	89	-3	1
Cc1ncc([N+](=O)[O-])n1CC(=O)Nc1ccc2c(c1)OCO2	-14	-5	.	.	1	1.1
CS(=O)(=O)NCC(c1cccnc1)N1CCN(c2ccc(F)cc2)CC1 (centres undefined)	-8	0	98	92	45	1
